Bioassay records from PubChem.
SIAE primary: blocks human sialic acid acetylesterase. 0.69% of 370,000 active. SIAE FP-Rh probe binding, fluorescence polarization. inhibition, % at 9.66 µM. Q9HAT2;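 active = inhibition above a cutoff: mean of compounds within the control limits plus 3 SD of those, cut at about 17% in these data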
PAD4 FP inh: inhibitors of human PAD4; Q9UM07; 0.41% of 330,000 active; inhibition, % at 6.36 µM; recombinant PAD4, RCA probe fluorescence polarization;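 active = percent inhibition above a cutoff equal to the mean of all tested compounds plus 3 SD, cut at about 15% in these data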
TCR-CD3 inh: inhibitors of human TCR-CD3 interaction. TAMRA-labeled TCR probe fluorescence, biochemical. 0.37% of 360,000 active. inhibition, % at 9.4 µM; in the data active = inhibition above about 19%;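 note: recombinant mutant TCR 2C K166C tagged with TAMRA read by polarization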
Apaf1 inhib: human Apaf-1 inhibition. O14727. reconstituted apoptosome caspase-3 activity, DEVD-Rh110 fluorescence. inhibition, % at 20 µM. 0.71% of 330,000 active; active = inhibition of at least 40% at 20 µM
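Material: reconstituted apoptosome with Apaf-1, cytochrome c, caspase-9, procaspase-3, dATP / Buffer or medium: pH 7.5 Hepes buffer with CHAPS, BSA, DTT / Also added: cytochrome c with DEVD-Rh110 / Schedule: compound with Apaf-1, dATP, procaspase-3 30 min, then 50 min reaction, room temperature / Technique: rhodamine 110 fluorescence at Ex 480/Em 540 nm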
TDP2 absorb: blocks human TDP2 phosphodiesterase activity | 0.34% of 370,000 active | recombinant TDP2, T5PNP hydrolysis, p-nitrophenol absorbance 415 nm | O95551 | AID 720702 | inhibition, % at 12.8 µM;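 active = inhibition above the mean of all tested compounds plus 3 SD, set per campaign, cut at about 25% in these data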
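Assay system: Recombinant human TDP2 | Quantity: 120 nM TDP2 per well | Incubation: 2 h at 37 °C | Signal: Epi absorbance | Evaluation: Percent inhibition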
GSTO1 counter: counter-screen for RBBP9 inhibitors: inhibitors of human GSTO1; P78417; recombinant GSTO1, activity-based probe fluorescence polarization; inhibition, % at 5.96 µM; 1.1% of 300,000 active; AID 1974;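 active = inhibition above the campaign mean inhibition plus 3 SD, cut at about 35% in these data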
Target sequence (P78417 whole entry, looked up): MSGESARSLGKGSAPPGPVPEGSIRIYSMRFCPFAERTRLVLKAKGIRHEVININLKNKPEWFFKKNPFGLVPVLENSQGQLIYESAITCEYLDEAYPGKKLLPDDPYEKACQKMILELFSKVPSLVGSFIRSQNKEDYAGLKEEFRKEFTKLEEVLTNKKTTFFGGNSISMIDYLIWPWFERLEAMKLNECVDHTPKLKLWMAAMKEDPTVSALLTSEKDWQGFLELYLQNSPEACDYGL
SIAE confirm: confirmation of human SIAE inhibitors; shares compounds with SIAE primary; SIAE FP-Rh activity-based probe, fluorescence polarization; inhibition, % at 9.66 µM; 13% of 2,300 active; AID 1117263;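 active = mean inhibition of the replicates above the hit cutoff set in the primary screen, cut at about 17% in these data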;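 note: inhibitors lower polarization as more probe stays unbound to SIAE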
Hits are given with their value; 0 = inactive; - = not tested or not shown. The list is not random: actives were taken first. Their share in the collection is about 2.4%.

SMILES	SIAE primary	PAD4 FP inh	TCR-CD3 inh	Apaf1 inhib	TDP2 absorb	GSTO1 counter	SIAE confirm
CCC(=O)Nc1cc(ON=C(C)C)cc([N+](=O)[O-])c1	0	0	0	-	0	0	-
COc1ccc(-c2[nH]c(-c3ccc(SC)cc3)nc2SCC(=O)Nc2nccs2)cc1	22	0	0	0	0	0	0
COc1cc(N=c2c([N+](=O)[O-])nn(-c3ccc4c(c3)OCCO4)n2O)cc(OC)c1	0	0	0	0	0	0	-
CCC1OC(C(C)C)Cc2[nH][nH]c(=O)c21 (stereo not given)	17.4	-	0	-	0	-	0
Cc1cc(=O)n(Cc2ccccc2)c2c(C)cccc12	0	0	0	0	0	0	-
COc1ccc(-n2c(Cc3cccn3C)nnc2SCC(=O)N2CCC(C)CC2)cc1	0	0	0	0	0	0	-
Cc1nn(C(=O)c2ccco2)c(C)c1Sc1ccc(Br)cc1	0	0	0	0	0	0	-
COc1ccc(/C=N\NC(=S)SCN2C(=O)C3CCC(C)(C2=O)C3(C)C)cc1 (stereo not given)	0	0	0	0	0	0	-
CC(C)c1ccc(C2C3=C(CC(C)(C)CC3=O)NC3=C2C(=O)c2ccccc23)cc1 (stereo not given)	22.6	0	0	0	0	0	0
CC1(C)CC(=O)C2=C(C1)NC1=C(C(=O)c3ccccc31)C2c1ccccc1 (stereo not given)	0	0	0	0	0	0	-
CC(=O)N(c1ccc2oc(=O)sc2c1)S(=O)(=O)c1cccs1	0	0	0	0	0	0	-
O=C(Nc1ccc2[nH]c(=S)sc2c1)c1ccccc1	0	0	0	0	0	0	-
CCC(=O)Oc1ccc(C(=O)Nc2cccc(NC(=O)c3ccco3)c2)cc1	0	0	0	0	0	0	-
COc1cc(OC)c2cc(C(=O)N/N=C/c3ccccc3O)[nH]c2c1	25	0	0	0	0	0	0
Nc1ccc2c(c1)C(=O)c1ccccc1-2	0	0	0	0	0	0	-
CCOc1cc(/C=N/Nc2nc(-c3cccc(S(=O)(=O)N4CCCC4)c3)cs2)ccc1O	20.7	0	0	0	0	0	0
CCOC(=O)c1ccc(NC(=O)CSc2nnc(C3CC3)n2CC)cc1	0	0	0	0	0	0	-
CCCCNC(=S)N/N=C/c1sccc1C	0	0	0	0	0	0	-
COc1ccccc1CNC(=O)C1=C(C)C(=O)OC12CCC(C)CC2 (stereo not given)	0	0	0	0	0	0	-
CCOC(=O)C1=C(C)N(c2ccccc2)C(=O)/C1=C\c1ccco1	0	0	0	0	0	0	-
Nc1[nH]c2cc(Cl)ccc2c1C(=O)NCCc1ccc(Cl)cc1	19	-	-	-	0	-	19
C/C(=N\NC(=O)c1cc(C)nc2ccccc12)c1ccco1	0	0	0	0	0	0	-
CC1CCN(C(=O)CSc2nnc(CNC(=O)c3ccco3)o2)CC1	22	0	0	0	0	0	0
COc1cccc(CN2CCc3[nH]c(=S)[nH]c(=O)c3C2)c1	22.1	0	0	0	0	0	0
CC(C)CC(=O)Nc1ccccc1N1CCCC1	0	0	0	0	0	0	-
SMILES	SIAE primary	PAD4 FP inh	TCR-CD3 inh	Apaf1 inhib	TDP2 absorb	GSTO1 counter	SIAE confirm
Cc1onc(-c2ccccc2Cl)c1C(=O)Nc1ccc(N2CCOCC2)cc1	17.1	0	0	0	0	0	0
Cc1sc2nc(CSc3ccccc3)nc(N3CCC(C(N)=O)CC3)c2c1C	0	0	0	0	0	0	-
CSC[C@@H]1NC(=S)N(c2ccc(C)cc2)C1=O	51.7	0	0	0	0	0	0
COc1ccc(-n2c(Cc3cccn3C)nnc2SCC(=O)N2CCCC2)cc1	17.7	0	0	0	0	0	0
Cc1ccc(S(=O)(=O)Nc2nc(C)c(NC(=O)Nc3ccc(Cl)cc3Cl)s2)cc1	35	0	0	0	0	0	29
Cc1ccc(-c2nnc(Nc3ccc(C(=O)N(C)C)cc3)c3ccccc23)cc1S(=O)(=O)NCC1CCCO1 (stereo not given)	20.6	0	0	0	0	0	0
